Data on 6 molecules can be found in ChEMBL document CHEMBL1151235, “Bromophenol derivatives from the red alga Rhodomela confervoides” (J Nat Prod, 2004).

Each structure is given as a SMILES string.

The subject of one test is MCF7. As to the kind of experiment: Cytotoxicity against human MCF7 cells by MTT assay. The test is classed as functional, cell-based. Summed up:
(§1)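 Panel of human tumour lines: A549 lung adenocarcinoma, BGC-823 stomach cancer, MCF-7 breast cancer, Bel7402 hepatoma and HCT-8 colon cancer. Activity reported as IC50 in μg/mL.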

The subject of another test is A549. As to the kind of experiment: Cytotoxicity against human A549 cells by MTT assay. The test is classed as functional, cell-based. A digest of the protocol: as §1
The test system of a further test is Bel-7402. As to the kind of experiment: Cytotoxicity against human Bel7402 cells by MTT assay. In kind it is functional, cell-based. Summed up:
as §1

The subject of a further test is HCT-8. As to the kind of experiment: Cytotoxicity against human HCT8 cells by MTT assay. The test is classed as functional, cell-based. Summed up:
as §1
A general note: Tetrazolium assays rely on reduction of a dye to a coloured formazan, in cell work by metabolically active cells.

A further test concerns BGC-823. As to the kind of experiment: Cytotoxicity against human BGC823 cells by MTT assay. The test is classed as functional, cell-based. A digest of the protocol:
as §1

The test system of another test is Staphylococcus aureus. As to the kind of experiment: Antimicrobial activity against Staphylococcus aureus. The test is classed as functional. Summed up: (§2)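 Whole-organism tests on S. aureus, E. coli and the yeast C. albicans. Potency reported as MIC50 in μg/mL.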
The test system of another test is Candida albicans. As to the kind of experiment: Antimicrobial activity against Candida albicans. The test is classed as functional. A digest of the protocol:
as §2

The subject of another test is Escherichia coli. As to the kind of experiment: Antimicrobial activity against Escherichia coli. The test is classed as functional. Summed up: as §2

As a reminder, the IC50 is the concentration needed to halve the response being measured. Low readings indicate inhibition by little substance, high ones a need for much substance. As to `CC(=O)/C=C/c1cc(O)c(O)c(Br)c1Br`, the IC50 in the test with MCF7, with A549, in the test on Bel-7402, in the test on HCT-8 and in the test on BGC-823 was > 10 µg/mL each time.
Broadly, the MIC is the lowest concentration that inhibits growth of the organism. Lower therefore signals inhibition by little substance. On to `COc1c(O)cc(C(Cc2cc(O)c(O)c(Br)c2Br)C(=O)O)cc1Br` (configuration not stated), for which the MIC in the test with Staphylococcus aureus, in the test with Candida albicans and against Escherichia coli was > 100 µg/mL in each case. For the same molecule, the IC50 with MCF7, with A549, in the test with Bel-7402, with HCT-8 and with BGC-823 was > 10 µg/mL in each case.
Regarding `COC(=O)Cc1cc(O)c(OC)c(Br)c1`, the MIC with Staphylococcus aureus, against Candida albicans and against Escherichia coli was > 100 µg/mL in each case. The concentration for half-maximal inhibition (IC50) in the test with MCF7, in the test with A549, with Bel-7402, in the test with HCT-8 and in the test on BGC-823 was > 10 µg/mL throughout.
As for `C[S+]([O-])Cc1cc(O)c(O)c(Br)c1Br` (configuration not stated), the minimum inhibitory concentration (MIC) in the test with Staphylococcus aureus, with Candida albicans and against Escherichia coli was > 100 µg/mL throughout. Moreover, the half-maximal inhibitory concentration (IC50) in the test with MCF7, in the test with A549, in the test with Bel-7402, in the test with HCT-8 and in the test with BGC-823 was > 10 µg/mL in each case.
Consider `COC(=O)C(Cc1cc(O)c(O)c(Br)c1Br)c1cc(O)c(OC)c(Br)c1` (configuration not stated), for which the IC50 in the test on MCF7, with A549, in the test on Bel-7402, in the test with HCT-8 and with BGC-823 was > 10 µg/mL each time.
Regarding `COc1c(O)cc(C(=O)O)cc1Br`, the MIC against Staphylococcus aureus, with Candida albicans and against Escherichia coli was > 100 µg/mL throughout. The IC50 in the test with MCF7, with A549, in the test with Bel-7402, with HCT-8 and in the test on BGC-823 was > 10 µg/mL throughout.
